Data: ChEMBL document CHEMBL3352117, “Piperazine and piperidine carboxamides and carbamates as inhibitors of fatty acid amide hydrolase (FAAH) and monoacylglycerol lipase (MAGL)” (Bioorg Med Chem, 2014)

What was measured:
[1] = target: T1, Monoglyceride lipase (Homo sapiens) (UniProt Q99685); assay: Inhibition of human recombinant MAGL expressed in HEK293 cells using 2-AG as substrate assessed as remaining activity at 10 uM
T1 sequence (whole entry): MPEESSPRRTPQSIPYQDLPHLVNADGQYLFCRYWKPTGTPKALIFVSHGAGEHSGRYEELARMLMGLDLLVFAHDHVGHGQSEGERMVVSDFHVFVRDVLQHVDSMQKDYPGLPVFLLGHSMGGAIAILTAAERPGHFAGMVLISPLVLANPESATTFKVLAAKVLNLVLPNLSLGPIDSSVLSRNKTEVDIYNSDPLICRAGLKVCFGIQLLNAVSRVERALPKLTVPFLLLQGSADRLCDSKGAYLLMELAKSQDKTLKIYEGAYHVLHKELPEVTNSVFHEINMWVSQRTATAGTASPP
Outline: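 Lysates of HEK293 cells transiently overexpressing human MAGL, 2.5 ug protein per incubation, with 50 uM 2-AG substrate. Test compound at 10 uM. Remaining activity expressed as % of control, given as range, n = 2.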

[2] = target: T2, Fatty-acid amide hydrolase 1 (Homo sapiens) (UniProt O00519); assay: Inhibition of human recombinant FAAH expressed in COS7 cells using anandamide as substrate assessed as remaining activity at 10 uM; format: cell-based; conditions: COS-7
T2 sequence (whole entry): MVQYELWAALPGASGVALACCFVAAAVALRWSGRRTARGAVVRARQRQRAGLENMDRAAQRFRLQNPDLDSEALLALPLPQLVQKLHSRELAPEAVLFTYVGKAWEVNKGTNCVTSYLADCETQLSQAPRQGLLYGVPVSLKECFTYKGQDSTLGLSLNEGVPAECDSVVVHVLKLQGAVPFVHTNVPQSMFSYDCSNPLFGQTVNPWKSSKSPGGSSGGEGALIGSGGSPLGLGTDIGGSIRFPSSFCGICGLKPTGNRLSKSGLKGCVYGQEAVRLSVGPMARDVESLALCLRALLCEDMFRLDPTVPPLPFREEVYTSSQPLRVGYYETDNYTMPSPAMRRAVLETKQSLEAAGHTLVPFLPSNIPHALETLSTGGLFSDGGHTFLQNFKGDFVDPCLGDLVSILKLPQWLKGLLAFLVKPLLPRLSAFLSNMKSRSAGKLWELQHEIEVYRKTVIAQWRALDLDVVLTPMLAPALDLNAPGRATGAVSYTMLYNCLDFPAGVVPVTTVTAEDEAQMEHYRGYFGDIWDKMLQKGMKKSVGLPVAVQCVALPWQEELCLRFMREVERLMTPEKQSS
Outline: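 Membranes of COS-7 cells transiently overexpressing human FAAH, 1 ug protein per incubation, with 20 uM anandamide substrate including 10 nM 3H-anandamide tracer. Test compound at 10 uM. Remaining activity expressed as % of control, given as range, n = 2.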

[3] = target: T3, Fatty-acid amide hydrolase 1 (Homo sapiens, UniProt O00519); assay: Inhibition of human recombinant FAAH expressed in COS7 cells using anandamide as substrate; format: cell-based, COS-7
T3 sequence (O00519 whole entry): T2 sequence (whole entry)
Outline: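 Membranes of COS-7 cells transiently overexpressing human recombinant FAAH, 1 ug protein per incubation. Anandamide substrate at 20 uM, including 10 nM 3H-anandamide tracer (specific activity 60 […]/mmol).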

[4] = target: T4, Monoglyceride lipase (Homo sapiens, UniProt Q99685); assay: Inhibition of human recombinant MAGL expressed in HEK293 cells using 2-AG as substrate; format: cell-based
T4 sequence (Q99685 whole entry): T1 sequence (whole entry)
Outline: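 Lysates of HEK293 cells transiently overexpressing human recombinant MAGL, 2.5 ug protein per incubation. 2-AG substrate at 50 uM.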

[5] = organism: Homo sapiens; assay: Selectivity ratio of IC50 for human recombinant FAAH to IC50 for human recombinant MAGL

Activity [1] [%] | Activity [2] [%] | IC50 ([3]; read-out: IC50) [nM] | IC50 ([3]; read-out: pIC50 (converted)) [nM] | IC50 ([4]; read-out: IC50) [nM] | Ratio IC50 [5] | IC50 ([4]; read-out: pIC50 (converted)) [nM] | SMILES
93 | 62 | – | – | – | – | – | O=C(N1CCN(C(c2ccccc2)c2ccccc2)CC1)n1cnc(-c2ccccc2)c1
86 | 89 | – | – | – | – | – | COc1ccc(NC(=O)N2CCN(C(c3ccccc3)c3ccccc3)CC2)cc1
– | – | 708 | 708 | 70 | – | – | O=C(N1CCN(Cc2ccc(Oc3ccccc3)cc2)CC1)n1nnc2ccccc21
– | – | 89 | 89.1 | 7.8 | 10 | – | O=C(N1CCN(Cc2cccc(Oc3ccccc3)c2)CC1)n1nnc2ccccc21
94 | 87 | – | – | – | – | – | O=C(Nc1ccccn1)N1CCN(C(c2ccccc2)c2ccccc2)CC1
58 | 84 | – | – | – | – | – | O=C(Nc1ccc([N+](=O)[O-])cc1)N1CCN(C(c2ccccc2)c2ccccc2)CC1
– | – | 15 | 15.5 | 2840 | – | – | O=C(N1CCN(Cc2cccc(Oc3ccccc3)c2)CC1)n1ccnc1
– | – | 282 | 282 | 0.9 | – | – | O=C(N1CCN(C(c2ccc(F)cc2)c2ccc(F)cc2)CC1)n1cncn1
85 | 89 | – | – | – | – | – | O=C(Oc1ccc([N+](=O)[O-])cc1)N1CCC(=C(c2ccc3c(c2)OCO3)c2ccc3c(c2)OCO3)CC1
62 | 88 | – | – | – | – | – | O=C(Nc1ccccc1)N1CCN(C(c2ccccc2)c2ccccc2)CC1
92 | 92 | – | – | – | – | – | O=C(OCc1ccccc1)N1CCC(C(O)(c2ccc3c(c2)OCO3)c2ccc3c(c2)OCO3)CC1
– | – | 452 | 447 | 1.3 | – | – | O=C(N1CCN(C(c2ccccc2)c2ccccc2)CC1)n1cncn1
96 | 86 | – | – | – | – | – | O=C(Nc1ccc(C(F)(F)F)cc1)N1CCN(C(c2ccccc2)c2ccccc2)CC1
– | – | 23 | 22.9 | 5.5 | 4 | – | O=C(N1CCN(Cc2cccc(Oc3ccccc3)c2)CC1)n1nnc2cccnc21
51 | – | 2300 | 2290 | – | – | – | O=C(N1CCN(C(c2ccccc2)c2ccccc2)CC1)n1ccnc1
– | – | 231 | 229 | 1910 | – | – | CCOC(=O)N1CCN(C(=O)n2nnc3cccnc32)CC1
– | – | 2.7 | 2.69 | 0.6 | 4.5 | – | O=C(N1CCN(Cc2cccc(Oc3ccccc3)c2)CC1)n1cncn1
98 | – | 3020 | 3020 | – | – | – | O=C(Nc1ccccc1)N1CCN(Cc2cccc(Oc3ccccc3)c2)CC1
– | – | 1620 | 1620 | – | 2320 | 0.692 | O=C(N1CCC(C(O)(c2ccc3c(c2)OCO3)c2ccc3c(c2)OCO3)CC1)n1cncn1
– | 76 | – | – | 74 | – | – | O=C(OC(C(F)(F)F)C(F)(F)F)N1CCN(Cc2cccc(Oc3ccccc3)c2)CC1
102 | 98 | – | – | – | – | – | O=C(Nc1ccc([N+](=O)[O-])cc1)N1CCN(Cc2cccc(Oc3ccccc3)c2)CC1
– | – | 141 | 141 | 1660 | – | – | CCOC(=O)N1CCN(C(=O)n2cncn2)CC1
– | – | 6 | 6.03 | 132 | – | – | O=C(N1CCN(c2ccccc2)CC1)n1cncn1
78 | 56 | – | – | – | – | – | COc1ccc(NC(=O)N2CCN(Cc3cccc(Oc4ccccc4)c3)CC2)cc1
– | – | 11 | 11.2 | 275 | – | – | O=C(N1CCN(c2ccccc2)CC1)n1nnc2cccnc21
101 | 87 | – | – | – | – | – | O=C(Nc1cccnc1)N1CCN(C(c2ccccc2)c2ccccc2)CC1
– | – | 971 | 977 | 1.7 | – | – | O=C(N1CCN(C(c2ccccc2)c2ccccc2)CC1)n1nnc2cccnc21
89 | 90 | – | – | – | – | – | O=C(OCC(Cl)(Cl)Cl)N1CCC(C(O)(c2ccc3c(c2)OCO3)c2ccc3c(c2)OCO3)CC1
– | – | 3.4 | 17.4 | 660 | – | – | O=C(N1CCN(Cc2ccc(Oc3ccccc3)cc2)CC1)n1ccnc1
92 | 84 | – | – | – | – | – | CCCCc1ccc(NC(=O)N2CCN(C(c3ccccc3)c3ccccc3)CC2)cc1

SMILES | Activity [1] [%] | Activity [2] [%] | IC50 ([3]; read-out: IC50) [nM] | IC50 ([3]; read-out: pIC50 (converted)) [nM] | IC50 ([4]; read-out: IC50) [nM] | Ratio IC50 [5] | IC50 ([4]; read-out: pIC50 (converted)) [nM]
O=C(Oc1ccc([N+](=O)[O-])cc1)N1CCN(Cc2ccc(Oc3ccccc3)cc2)CC1 | – | 43 | – | – | 1100 | – | –
O=C(N1CCC(C(c2ccc3c(c2)OCO3)c2ccc3c(c2)OCO3)CC1)n1cncn1 | – | – | 4800 | 4790 | 0.4 | > 13000 | –
O=C(Oc1ccc([N+](=O)[O-])cc1)N1CCN(C(c2ccc(F)cc2)c2ccc(F)cc2)CC1 | – | 85 | – | – | 347 | – | –
O=C(Oc1ccc([N+](=O)[O-])cc1)N1CCC(C(c2ccc3c(c2)OCO3)c2ccc3c(c2)OCO3)CC1 | – | 88 | – | – | 42 | – | –
O=C(Oc1ccc([N+](=O)[O-])cc1)N1CCN(C(c2ccccc2)c2ccccc2)CC1 | – | 86 | – | – | 257 | – | –
